Measurements reported in ChEMBL document CHEMBL1143847, “Competitive inhibitors of the CphA metallo-beta-lactamase from Aeromonas hydrophila” (Antimicrob Agents Chemother, 2007).

Columns and labels:
[1] = biological target: T1, Beta-lactamase (Aeromonas hydrophila, UniProt Q44079); assay: Inhibition of Aeromonas hydrophila beta lactamase CphA by competitive inhibition assay
[2] = biological target: T1, Beta-lactamase; assay: Inhibition of Aeromonas hydrophila beta lactamase CphA at pH 7.0
[3] = biological target: T1, Beta-lactamase; assay: Inhibition of Aeromonas hydrophila beta lactamase CphA at pH 8.0
[4] = biological target: T1, Beta-lactamase; assay: Inhibition of Aeromonas hydrophila beta lactamase CphA at pH 9.0
[5] = biological target: T1, Beta-lactamase; assay: Inhibition of Aeromonas hydrophila beta lactamase CphA at pH 10.0
[6] = Inhibition of Aeromonas hydrophila beta lactamase CphA N116H-N220G mutant by competitive inhibition assay
Method in brief: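 Purified double-mutant enzyme (0.03–0.7 nM) in 20 mM HEPES pH 7.0 with 20 μg/ml BSA. Imipenem was varied 20–200 μM at three inhibitor concentrations and without inhibitor, with no preincubation, at 30°C. Initial rates were Hanes-linearized to give the competitive Ki. The dizinc form was run separately with cefotaxime in 20 mM cacodylate pH 6.5, BSA, 100 μM ZnCl2.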

T1 sequence (Q44079 whole entry): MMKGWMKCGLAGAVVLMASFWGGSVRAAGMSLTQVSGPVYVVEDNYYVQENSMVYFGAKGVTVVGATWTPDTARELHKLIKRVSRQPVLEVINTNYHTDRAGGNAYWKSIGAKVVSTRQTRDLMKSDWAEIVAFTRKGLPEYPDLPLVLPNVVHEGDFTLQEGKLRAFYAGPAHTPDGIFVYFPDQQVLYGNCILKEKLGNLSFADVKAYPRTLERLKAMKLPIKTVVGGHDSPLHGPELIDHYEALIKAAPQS

SMILES	Ki [1]	Ki [2]	Ki [3]	Ki [4]	Ki [5]	Ki [6]
O=C(O)c1ccncc1C(=O)O	1100 µM	–	–	–	–	–
O=C(O)c1ccccn1 [2-PICOLINIC ACID]	5.7 µM	46 µM	76 µM	440 µM	1100 µM	13 µM
O=C(O)c1ccc(C(=O)O)nc1 [PYRIDINE-2,5-DICARBOXYLIC ACID]	420 µM	–	–	–	–	–
O=C(O)c1cccnc1C(=O)O [QUINOLINIC ACID]	200 µM	–	–	–	–	–
